The record followed here is ChEMBL document CHEMBL4020830, “Design, Synthesis, and Evaluation of a Novel Series of Indole Sulfonamide Peroxisome Proliferator Activated Receptor (PPAR) α/γ/δ Triple Activators: Discovery of Lanifibranor, a New Antifibrotic Clinical Candidate” (J Med Chem, 2018).

What is called EC50 is the concentration giving half of the maximal effect.

Format in all cases: cell-based
For assay [1], the target named is T1, Peroxisome proliferator-activated receptor alpha (Homo sapiens, UniProt Q07869).
T1 sequence (Q07869 whole entry): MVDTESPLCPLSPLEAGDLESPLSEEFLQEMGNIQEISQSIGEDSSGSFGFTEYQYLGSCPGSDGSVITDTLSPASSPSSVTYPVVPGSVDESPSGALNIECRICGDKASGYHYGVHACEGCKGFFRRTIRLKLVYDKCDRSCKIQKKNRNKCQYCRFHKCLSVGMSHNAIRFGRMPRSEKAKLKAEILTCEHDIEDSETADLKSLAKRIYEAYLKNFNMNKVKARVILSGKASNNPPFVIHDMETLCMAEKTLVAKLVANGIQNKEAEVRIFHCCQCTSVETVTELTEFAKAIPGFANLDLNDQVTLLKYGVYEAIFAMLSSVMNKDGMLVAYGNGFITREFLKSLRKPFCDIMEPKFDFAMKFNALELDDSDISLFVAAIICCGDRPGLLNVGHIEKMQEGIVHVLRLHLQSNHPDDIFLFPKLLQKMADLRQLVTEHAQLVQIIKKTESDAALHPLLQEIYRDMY
The assay is described as follows: Transactivation of human GAL4-fused PPARalpha LBD expressed in African green monkey COS7 cells co-expressing 5Gal4 pGL3 TK Luc after overnight incubation by luciferase reporter gene assay. Summed up:
(§1)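 Cell-based Gal-4 transactivation assay in COS-7 cells transfected with PPARα, PPARδ or PPARγ ligand-binding domain. EC50 and Emax were derived, with Emax as maximum activation in percent of control. EC50s are means of at least two independent experiments performed in triplicate.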

Assay [2] has as its target T2, Peroxisome proliferator-activated receptor alpha (Homo sapiens) (UniProt Q07869).
T2 sequence (whole entry): T1 sequence (Q07869 whole entry)
Briefly: Transactivation of human GAL4-fused PPARalpha LBD expressed in African green monkey COS7 cells co-expressing 5Gal4 pGL3 TK Luc after overnight incubation by luciferase reporter gene assay relative to fenofibric acid. The procedure, abridged: as §1
A general note: In a reporter assay the amount or activity of a reporter protein is the signal.

Assay [3] addresses T3, Peroxisome proliferator-activated receptor delta (Homo sapiens) (UniProt Q03181).
T3 sequence (whole entry): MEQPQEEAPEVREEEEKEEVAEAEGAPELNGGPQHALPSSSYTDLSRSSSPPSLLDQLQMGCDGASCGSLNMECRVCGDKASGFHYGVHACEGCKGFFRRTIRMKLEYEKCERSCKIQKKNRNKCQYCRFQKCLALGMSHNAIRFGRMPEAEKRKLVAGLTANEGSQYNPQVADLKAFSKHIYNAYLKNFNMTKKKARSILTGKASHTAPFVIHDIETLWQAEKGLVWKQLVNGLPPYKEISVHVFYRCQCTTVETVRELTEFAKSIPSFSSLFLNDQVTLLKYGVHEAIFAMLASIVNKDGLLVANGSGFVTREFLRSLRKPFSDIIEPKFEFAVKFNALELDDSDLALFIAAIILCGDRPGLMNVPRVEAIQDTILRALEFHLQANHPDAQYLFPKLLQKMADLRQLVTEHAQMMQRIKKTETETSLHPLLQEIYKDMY
The assay is described as follows: Transactivation of human GAL4-fused PPARdelta LBD expressed in African green monkey COS7 cells co-expressing 5Gal4 pGL3 TK Luc after overnight incubation by luciferase reporter gene assay relative to GW501516. Summed up:
as §1

Assay [4] addresses T4, Peroxisome proliferator-activated receptor gamma (Homo sapiens, UniProt P37231).
T4 sequence (P37231 whole entry): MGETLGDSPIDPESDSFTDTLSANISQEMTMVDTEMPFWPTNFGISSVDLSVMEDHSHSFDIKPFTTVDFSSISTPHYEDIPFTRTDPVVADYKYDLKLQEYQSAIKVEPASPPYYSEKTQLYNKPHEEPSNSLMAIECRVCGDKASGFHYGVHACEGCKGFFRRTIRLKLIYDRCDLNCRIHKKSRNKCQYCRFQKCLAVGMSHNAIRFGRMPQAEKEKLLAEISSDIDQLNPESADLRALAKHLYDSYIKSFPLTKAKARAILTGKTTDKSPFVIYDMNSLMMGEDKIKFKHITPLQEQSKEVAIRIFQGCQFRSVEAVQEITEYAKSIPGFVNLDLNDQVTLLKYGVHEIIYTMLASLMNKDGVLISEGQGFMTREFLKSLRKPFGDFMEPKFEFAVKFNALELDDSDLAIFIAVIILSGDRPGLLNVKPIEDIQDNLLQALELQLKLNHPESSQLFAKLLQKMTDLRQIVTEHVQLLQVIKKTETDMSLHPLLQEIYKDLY
Briefly: Transactivation of human GAL4-fused PPARgamma LBD expressed in African green monkey COS7 cells co-expressing 5Gal4 pGL3 TK Luc after overnight incubation by luciferase reporter gene assay. The procedure, abridged:
as §1

The target in assay [5] is T5, Peroxisome proliferator-activated receptor gamma (Homo sapiens) (UniProt P37231).
T5 sequence (whole entry): T4 sequence (P37231 whole entry)
The assay is described as follows: Transactivation of human GAL4-fused PPARgamma LBD expressed in African green monkey COS7 cells co-expressing 5Gal4 pGL3 TK Luc after overnight incubation by luciferase reporter gene assay relative to rosiglitazone. The procedure, abridged:
as §1

Assay [6] has as its target T6, Peroxisome proliferator-activated receptor delta (Homo sapiens, UniProt Q03181).
T6 sequence (Q03181 whole entry): T3 sequence (whole entry)
The assay is described as follows: Transactivation of human GAL4-fused PPARdelta LBD expressed in African green monkey COS7 cells co-expressing 5Gal4 pGL3 TK Luc after overnight incubation by luciferase reporter gene assay. The procedure, abridged: as §1

Consider `O=C(O)CCCc1cc2cc(Cl)ccc2n1S(=O)(=O)c1cccc2ccccc12`, for which the EC50 worked out at 901 nM in assay [1] and 265 nM in assay [4]. The Emax in assay [2] is 67%; in assay [3], < 20%; in assay [5], 36%.
`O=C(O)CCCc1cc2cc(C(F)(F)F)ccc2n1S(=O)(=O)c1ccccc1Cl`: the EC50 in assay [1] and in assay [4] was > 5000 nM throughout. Besides, the Emax was 104% in assay [2], < 20% in assay [3] and 45% in assay [5].
On to `O=C(O)CCCc1cc2cc(C(F)(F)F)ccc2n1S(=O)(=O)c1cccc(OC(F)(F)F)c1`, for which the values for the EC50 in assay [1], in assay [4] and in assay [6] were 2760 nM, 201 nM and 1140 nM, respectively. Further, the Emax in assay [2] stood at 50%; in assay [3], 23%; in assay [5], 39%.
With `CN1CCOc2ccc(S(=O)(=O)n3c(CCCC(=O)O)cc4cc(Cl)ccc43)cc21`, the EC50 in assay [1] amounted to 410 nM; in assay [4] it was 16 nM; in assay [6] it was 697 nM. Besides, the Emax in assay [2] is 113%; in assay [3] it was 54%; in assay [5], 48%.
As for `O=C(O)CCCc1cc2cc(C(F)(F)F)ccc2n1S(=O)(=O)c1ccc(Cl)cc1`, the EC50 in assay [1] stood at 2820 nM; in assay [4] it was 629 nM; in assay [6] it was 1650 nM. Also, the values for the Emax in assay [2], in assay [3] and in assay [5] were 45%, 38% and 36%, respectively.
As for `O=C(O)CCCc1cc2cc(Cl)ccc2n1S(=O)(=O)c1ccc2nsnc2c1`, the figures for the EC50 in assay [1], in assay [4] and in assay [6] were > 5000 nM, 153 nM and > 5000 nM, respectively. In addition, the figures for the Emax in assay [2], in assay [3] and in assay [5] were 81%, 35% and 67%, respectively.
On to `O=C(O)CCCCc1cc2cc(Cl)ccc2n1S(=O)(=O)c1ccccc1`, for which the Emax in assay [2], in assay [3] and in assay [5] was < 20% each time.
As to `O=C(O)CCCc1cc2cc(Cl)ccc2n1S(=O)(=O)c1ccc2ccccc2c1`, the figures for the Emax in assay [2], in assay [3] and in assay [5] were < 20%, < 20% and 34%, respectively. This molecule yielded an EC50 in assay [4] of 35 nM.
As to `O=C(O)CCCc1cc2cc(C(F)(F)F)ccc2n1S(=O)(=O)c1ccc(OC(F)(F)F)cc1`, the figures for the EC50 in assay [1], in assay [4] and in assay [6] were 1960 nM, 573 nM and 2100 nM, respectively. For the same molecule, the Emax in assay [2] came to 40%; in assay [3], 28%; in assay [5], 32%.
Turning to `Cc1nc2cc(S(=O)(=O)n3c(CCCC(=O)O)cc4cc(Cl)ccc43)ccc2s1`, the values for the EC50 in assay [1], in assay [4] and in assay [6] were 2360 nM, 175 nM and 1100 nM, respectively. In addition, the Emax in assay [2] stood at 22%; in assay [3], 20%; in assay [5] it was 39%.
Consider `O=C(O)CCCc1cc2cc(Cl)ccc2n1S(=O)(=O)c1ccc2nc[nH]c2c1`, for which the EC50 in assay [1], in assay [4] and in assay [6] was > 5000 nM each time. The Emax in assay [2] is 43%; in assay [3] it was 20%; in assay [5], 42%.
Take `O=C(O)CCCc1cc2cc(C(F)(F)F)ccc2n1S(=O)(=O)c1ccc2ncsc2c1`: the EC50 in assay [1] was 1620 nM; in assay [4], 147 nM; in assay [6], 1120 nM. Besides, the values for the Emax in assay [2], in assay [3] and in assay [5] were 82%, 79% and 70%, respectively.
In the case of `O=C(O)COCc1cc2cc(Cl)ccc2n1S(=O)(=O)c1ccccc1`, the Emax in assay [2], in assay [3] and in assay [5] was < 20% throughout.
On to `Cc1nc2ccc(S(=O)(=O)n3c(CCCC(=O)O)cc4cc(Cl)ccc43)cc2s1`, for which the results for the Emax in assay [2], in assay [3] and in assay [5] were < 20%, 27% and 36%, respectively. In addition, the values for the EC50 in assay [4] and in assay [6] were 11 nM and 441 nM, respectively.
As to `Cc1ccc(S(=O)(=O)n2c(CCCC(=O)O)cc3cc(Cl)ccc32)cc1`, the EC50 in assay [1] was > 5000 nM; in assay [4], 277 nM; in assay [6], 1080 nM. Also, the figures for the Emax in assay [2], in assay [3] and in assay [5] were 36%, 29% and 30%, respectively.
As to `Cc1cccc(S(=O)(=O)n2c(CCCC(=O)O)cc3cc(Cl)ccc32)c1`, the EC50 in assay [1] was 1250 nM; in assay [4], 75 nM; in assay [6] it was 1350 nM. Also, the values for the Emax in assay [2], in assay [3] and in assay [5] were 59%, 42% and 46%, respectively.
Take `COc1cccc(S(=O)(=O)n2c(CCCC(=O)O)cc3cc(C(F)(F)F)ccc32)c1`: the figures for the 50% effective concentration (EC50) in assay [1], in assay [4] and in assay [6] were 1160 nM, 65 nM and 1610 nM, respectively. The Emax was 37% in assay [2], 28% in assay [3] and 46% in assay [5].
`COc1ccc(S(=O)(=O)n2c(CCCC(=O)O)cc3cc(Cl)ccc32)cc1`: the EC50 in assay [1] came out at 419 nM; in assay [4], 72 nM. Besides, the Emax in assay [2] was 26%; in assay [3] it was < 20%; in assay [5], 25%.
In the case of `COc1cccc(S(=O)(=O)n2c(CCCC(=O)O)cc3cc(Cl)ccc32)c1`, the concentration giving a half-maximal response (EC50) amounted to 305 nM in assay [1], 72 nM in assay [4] and 1230 nM in assay [6]. Further, the results for the Emax in assay [2], in assay [3] and in assay [5] were 40%, 43% and 48%, respectively.
Regarding `COc1ccc2c(c1)cc(CCCC(=O)O)n2S(=O)(=O)c1ccccc1`, the Emax in assay [2], in assay [3] and in assay [5] was < 20% in each case.
Consider `COc1ccccc1S(=O)(=O)n1c(CCCC(=O)O)cc2cc(C(F)(F)F)ccc21`, for which the EC50 in assay [1] is > 5000 nM; in assay [4] it was 1250 nM. Besides, the Emax in assay [2] was 35%; in assay [3], < 20%; in assay [5] it was 35%.
For `O=C(O)CCCc1cc2cc(C(F)(F)F)ccc2n1S(=O)(=O)c1cccc(Cl)c1`, the EC50 in assay [1] amounted to 2420 nM; in assay [4] it was 256 nM; in assay [6], 2030 nM. The Emax in assay [2] stood at 70%; in assay [3], 21%; in assay [5], 49%.
Turning to `COc1ccc(S(=O)(=O)n2c(CCCC(=O)O)cc3cc(C(F)(F)F)ccc32)cc1`, the EC50 in assay [1] turned out to be 764 nM; in assay [4], 82 nM; in assay [6], 1260 nM. For the same molecule, the Emax in assay [2] was determined as 55%; in assay [3] it was 24%; in assay [5], 38%.
As for `Nc1nc2ccc(S(=O)(=O)n3c(CCCC(=O)O)cc4cc(Cl)ccc43)cc2o1`, the EC50 was > 5000 nM in assay [1], 378 nM in assay [4] and 1390 nM in assay [6]. Moreover, the figures for the Emax in assay [2], in assay [3] and in assay [5] were 44%, 66% and 52%, respectively.
As for `CC(C)(CCc1cc2cc(Cl)ccc2n1S(=O)(=O)c1ccccc1)C(=O)O`, the EC50 came out at 160 nM in assay [1] and 910 nM in assay [4]. Further, the Emax in assay [2] is 90%; in assay [3], < 20%; in assay [5], 32%.
